Measured values from ChEMBL document CHEMBL3588778, “Synthesis and biological evaluation of spirocyclic antagonists of CCR2 (chemokine CC receptor subtype 2)” (Bioorg Med Chem, 2015).

What was measured:
[1] = molecular target: C-C chemokine receptor type 2 (Mus musculus, UniProt P51683); test: Antagonist activity against mouse CCR2B expressed in human U2OS cells co-expressing beta-arrestin assessed as inhibition of mouse CCL2-induced beta-arrestin recruitment pre-incubated for 10 mins before mouse CCL2 stimulation for 90 mins by luminescence based assay; type: cell-based
C-C chemokine receptor type 2 (Mus musculus, UniProt P51683), sequence (P51683 whole entry): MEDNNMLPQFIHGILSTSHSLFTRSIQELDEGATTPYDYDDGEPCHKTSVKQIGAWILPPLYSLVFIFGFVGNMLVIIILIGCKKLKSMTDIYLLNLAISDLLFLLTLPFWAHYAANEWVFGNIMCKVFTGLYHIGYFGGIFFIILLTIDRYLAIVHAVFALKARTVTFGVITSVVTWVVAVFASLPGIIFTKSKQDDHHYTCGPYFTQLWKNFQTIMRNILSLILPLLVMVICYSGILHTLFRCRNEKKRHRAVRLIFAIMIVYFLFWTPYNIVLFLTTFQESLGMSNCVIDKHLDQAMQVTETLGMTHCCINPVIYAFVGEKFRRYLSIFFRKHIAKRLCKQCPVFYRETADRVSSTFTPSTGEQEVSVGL

[2] = molecular target: T1, C-C chemokine receptor type 2 (Homo sapiens, UniProt P41597); test: Antagonist activity against human CCR2B expressed in Chem-1 cells assessed as inhibition of human CCL2-induced intracellular calcium flux incubated for 10 mins by Fluo-4 AM dye based intracellular calcium flux assay; type: functional, cell-based
Target sequence in this assay (P41597 whole entry): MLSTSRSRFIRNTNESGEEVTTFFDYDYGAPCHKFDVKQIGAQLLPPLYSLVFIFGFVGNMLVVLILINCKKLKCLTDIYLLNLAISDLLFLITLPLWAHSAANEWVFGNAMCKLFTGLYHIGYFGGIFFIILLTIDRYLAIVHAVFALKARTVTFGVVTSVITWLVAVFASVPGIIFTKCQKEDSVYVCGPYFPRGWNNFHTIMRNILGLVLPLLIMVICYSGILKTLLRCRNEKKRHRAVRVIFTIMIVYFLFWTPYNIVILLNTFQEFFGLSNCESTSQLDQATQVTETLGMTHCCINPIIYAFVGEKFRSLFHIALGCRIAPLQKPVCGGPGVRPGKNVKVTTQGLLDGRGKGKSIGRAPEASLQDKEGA

[3] = molecular target: T1, C-C chemokine receptor type 2; test: Displacement of [125I]-CCL2 from human CCR2 expressed in U2OS cells at 1 uM incubated for 150 mins by scintillation spectrometry; type: cell-based
Method in brief: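 Membranes (15 µg protein) from U2OS cells stably expressing human CCR2 were incubated with 0.1 nM 125I-CCL2 for 150 min at 37 C. Buffer was 50 mM Tris-HCl pH 7.4 with 5 mM MgCl2 and 0.1% CHAPS. Test compound was 1 µM and nonspecific binding was defined with 10 µM INCB3344. Bound ligand was separated by filtration on PEI-coated GF/B filters and counted by scintillation. Result given as % displacement.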
Target sequence in this assay (P41597 whole entry, looked up): as the sequence (P41597 whole entry) above

[4] = molecular target: T1, C-C chemokine receptor type 2; test: Displacement of [125I]-CCL2 from human CCR2 expressed in U2OS cells incubated for 150 mins by scintillation spectrometry; type: cell-based
Target sequence in this assay (P41597 whole entry): as above

COc1ccc2c(c1)CCOC21CCN(CCCC(=O)NCc2cc(F)cc(C(F)(F)F)c2)CC1
IC50 [1]: > 30 µM | IC50 [2]: 0.318 µM | inhibition [3]: -1%

O=C(NCc1cc(F)cc(C(F)(F)F)c1)C(CCN1CCC2(CC1)OCCc1ccccc12)c1ccc(F)cc1 (stereo not given)
IC50 [1]: 3.63 µM | IC50 [2]: 0.173 µM | inhibition [3]: 7%

O=C(NCc1cc(C(F)(F)F)cc(C(F)(F)F)c1)C(CCN1CCC2(CC1)OCCc1ccccc12)c1ccc(F)cc1 (stereo not given)
IC50 [1]: 11.2 µM | IC50 [2]: 0.089 µM | inhibition [3]: 25%

COc1ccc2c(c1)CCOC21CCN(CCC(C(=O)NCc2cc(F)cc(C(F)(F)F)c2)c2ccc(F)cc2)CC1 (stereo not given)
IC50 [1]: 4.63 µM | IC50 [2]: 0.353 µM | inhibition [3]: -7%

COc1ccc2c(c1)CCOC21CCN(CCC(C(=O)NCc2cc(C(F)(F)F)cc(C(F)(F)F)c2)c2ccc(F)cc2)CC1 (stereo not given)
IC50 [1]: 4.16 µM | IC50 [2]: 0.163 µM

CC1Cc2ccccc2C2(CCN(CCCC(=O)NCc3cc(C(F)(F)F)cc(C(F)(F)F)c3)CC2)O1 (stereo not given)
IC50 [1]: 7.9 µM | IC50 [2]: 7.54 µM

O=C(CCCN1CCC2(CC1)OCCc1ccccc12)NCc1cc(C(F)(F)F)cc(C(F)(F)F)c1
IC50 [1]: 24 µM | IC50 [2]: 0.684 µM | inhibition [3]: 10%

COc1ccc2c(c1)CCOC21CCN(CCCC(=O)NCc2cc(C(F)(F)F)cc(C(F)(F)F)c2)CC1
IC50 [1]: 18 µM | IC50 [2]: 1.24 µM | inhibition [3]: 1%

Cc1ccc(-c2ccc3c(c2)C=C(C(=O)Nc2ccc(C[N+](C)(C)C4CCOCC4)cc2)CCC3)cc1
Ki [4]: 0.002 µM | IC50 [1]: 23 µM

CC1Cc2ccccc2C2(CCN(CCC(C(=O)NCc3cc(C(F)(F)F)cc(C(F)(F)F)c3)c3ccc(F)cc3)CC2)O1 (stereo not given)
IC50 [1]: 3.67 µM | IC50 [2]: 0.462 µM | inhibition [3]: 0%

O=C(CCCN1CCC2(CC1)OCCc1ccccc12)NCc1cc(F)cc(C(F)(F)F)c1
IC50 [1]: > 30 µM | IC50 [2]: 0.18 µM | inhibition [3]: 4%

O=C(NCc1cc(C(F)(F)F)cc(C(F)(F)F)c1)C(CCN1CCC2(CC1)OCCc1ccccc12)C1CC1 (stereo not given)
IC50 [1]: 3.3 µM | IC50 [2]: 0.017 µM

O=C(NCc1cc(F)cc(C(F)(F)F)c1)C(CCN1CCC2(CC1)OCCc1cc(O)ccc12)c1ccc(F)cc1 (stereo not given)
IC50 [1]: > 30 µM | IC50 [2]: 6.1 µM

CC1Cc2ccccc2C2(CCN(CCCC(=O)NCc3cc(F)cc(C(F)(F)F)c3)CC2)O1 (stereo not given)
IC50 [1]: > 30 µM | IC50 [2]: 12 µM | inhibition [3]: -10%

CC1Cc2ccccc2C2(CCN(CCC(C(=O)NCc3cc(F)cc(C(F)(F)F)c3)c3ccc(F)cc3)CC2)O1 (stereo not given)
IC50 [1]: 8.01 µM | IC50 [2]: 1.6 µM | inhibition [3]: 9%
